Assay results from different studies.
AHR: Aryl hydrocarbon receptor (AHR, Homo sapiens, UniProt P35869)
SLC10A2: Ileal sodium/bile acid cotransporter (SLC10A2, Homo sapiens, UniProt Q12908)

| Structure (SMILES) | target | observed | action | technique | pH | measurement | value |
| --- | --- | --- | --- | --- | --- | --- | --- |
| O=C(c1ccccn1)c1c[nH]c2ccccc12 | AHR | reporter gene | agonist | luciferase |  | EC50 | > 0.01 µM |
| CSCC[C@H](NC(=O)[C@@H](NC(=O)[C@@H](N)Cc1ccc(O)cc1)C(C)C)C(=O)NCC(=O)N[C@@H](Cc1c[nH]cn1)C(=O)N[C@@H](Cc1ccccc1)C(=O)N[C@@H](CCCNC(=N)N)C(=O)N[C@@H](Cc1c[nH]c2ccccc12)C(=O)N[C@@H](CC(=O)O)C(=O)O | Melanocortin receptor 5 (MC5R, Homo sapiens, UniProt P33032) | reporter gene | agonist |  |  | EC50 | 4.46 µM |
| O=C(CCCCCCNC(=O)c1cnc(N(c2ccccc2)c2ccccc2)nc1)NO | Polyamine deacetylase HDAC10 (HDAC10, Homo sapiens, UniProt Q969S8) | cell-free assay |  |  |  | Kd | 0.456 µM |
| COC(=O)c1cccc(C(=O)c2c[nH]c3c4c(ccc23)CCC4)n1 | AHR | reporter gene | agonist | luciferase |  | EC50 | 0.031 µM |
| O=C(N[C@H]1COC(=O)[C@@H](NC(=O)c2cccc(O)c2O)COC(=O)[C@@H](NC(=O)c2cccc(O)c2O)COC1=O)c1cccc(O)c1O | Neutrophil gelatinase-associated lipocalin (LCN2, Homo sapiens, UniProt P80188, C107S) | binding |  | fluorescence | pH 5.5 | Kd | 0.0055 µM |
| COC(=O)C1=C(C)NC(C)=C(C(=O)OCC(C)C)C1c1ccccc1[N+](=O)[O-] (stereo not drawn) | SLC10A2 | transporter uptake | inhibitor |  |  | Ki | 4.77 µM |
| Cc1cnc(-c2ccc(-c3ccc(NC(=O)Nc4c(F)cc(F)cc4F)cc3F)c3c2C(=O)NC3)[nH]1 | Epithelial discoidin domain-containing receptor 1 (DDR1, Homo sapiens, UniProt Q08345) | binding |  | competition with immobilised ligand |  | Kd | 0.0021 µM |
| COCCOC(=O)C1=C(C)NC(C)=C(C(=O)OC/C=C/c2ccccc2)C1c1cccc([N+](=O)[O-])c1 (stereo not drawn) | SLC10A2 | transporter uptake | inhibitor |  |  | Ki | 45.2 µM |
| CC(C)c1cc(C2CCCN2C(=O)c2cc(-c3ccc4c(c3)OCO4)on2)no1 (stereo not drawn) | Cannabinoid receptor 2 (CNR2, Homo sapiens, UniProt P34972) | cAMP | agonist | TR-FRET |  | EC50 | 0.01 µM |
| O=C(c1cccc(Cl)n1)c1c[nH]c2ccccc12 | AHR | reporter gene | agonist | luciferase |  | EC50 | 0.178 µM |
| CC[C@H](C)[C@H](NC(=O)[C@H](CCCCN)NC(=O)[C@H](CO)NC(=O)[C@H](CC(=O)O)NC(=O)[C@H](CCCCN)NC(=O)[C@H](CCCCN)NC(=O)CNC(=O)[C@H](Cc1c[nH]cn1)NC(=O)[C@@H](N)CCC(N)=O)C(=O)N[C@H](C(=O)N[C@@H](CC(=O)O)C(=O)N[C@@H](Cc1c[nH]cn1)C(=O)N[C@@H](Cc1ccccc1)C(=O)N[C@@H](CCSC)C(=O)N[C@@H](CCCNC(=N)N)C(=O)O)[C@@H](C)O | Proliferating cell nuclear antigen (PCNA, Homo sapiens, UniProt P12004) | binding |  | ITC | pH 7.4 | Kd | 45.3 µM |
| Cc1[nH]c2ccccc2c1C(=O)c1ccccc1 | AHR | reporter gene | agonist | luciferase |  | EC50 | > 10 µM |
| NS(=O)(=O)c1cc2c(cc1Cl)N=CNS2(=O)=O | SLC10A2 | transporter uptake | inhibitor |  |  | Ki | 1220 µM |
| COC(=O)c1cccc(C(=O)c2c[nH]c3c2ccc2ccccc23)n1 | AHR | reporter gene | agonist | luciferase |  | EC50 | 0.015 µM |
| CCN(CC)CCCC(C)Nc1ccnc2cc(Cl)ccc12 (stereo not drawn) | SLC10A2 | transporter uptake | inhibitor |  |  | Ki | 6320 µM |
